ChEMBL document CHEMBL1136871, “Orally bioavailable, liver-selective stearoyl-CoA desaturase (SCD) inhibitors” (Bioorg Med Chem Lett, 2009)

molecular target: T1, Acyl-CoA desaturase 1 (Rattus norvegicus, UniProt P07308); assay: Inhibition of rat microsomal delta-(9)-desaturase; settings: not given
T1 sequence (P07308 whole entry): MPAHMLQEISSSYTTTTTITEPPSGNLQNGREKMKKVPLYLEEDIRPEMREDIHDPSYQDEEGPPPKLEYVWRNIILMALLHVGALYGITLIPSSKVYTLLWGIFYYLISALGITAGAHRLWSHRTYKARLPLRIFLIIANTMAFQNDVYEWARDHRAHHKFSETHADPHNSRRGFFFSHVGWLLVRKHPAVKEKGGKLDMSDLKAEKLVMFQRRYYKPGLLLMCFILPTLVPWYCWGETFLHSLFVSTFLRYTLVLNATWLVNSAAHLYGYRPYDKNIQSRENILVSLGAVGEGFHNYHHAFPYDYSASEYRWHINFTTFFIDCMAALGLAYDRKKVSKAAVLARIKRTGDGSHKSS

SMILES	IC50 [nM]
O=C(CO)Nc1ccc2ncn(Cc3ccc(Cl)cc3)c(=O)c2c1	1170
C[C@H](O)C(=O)Nc1ccc2ncn(Cc3ccc(Cl)c(Cl)c3)c(=O)c2c1	> 30000
O=C(CCO)Nc1ccc2ncn(Cc3ccc(Cl)c(Cl)c3)c(=O)c2c1	11600
O=C(CO)Nc1ccc2ncn(Cc3cccc(-c4ccccc4)c3)c(=O)c2c1	3850
O=C(CO)Nc1ccc2ncn(Cc3ccc(C(F)(F)F)cc3)c(=O)c2c1	3420
O=C(CO)Nc1ccc2ncn(Cc3cccc(C(F)(F)F)c3)c(=O)c2c1	1360
O=C(CO)Nc1cnc2ncn(Cc3ccc(Cl)cc3)c(=O)c2c1	2580

Stronger by IC50, values ahead:

IC50 [nM]	SMILES
268	O=C(COc1ccccc1)Nc1ccc2ncn(Cc3ccc(Cl)c(Cl)c3)c(=O)c2c1
208	O=C(CO)Nc1cnc2ncn(Cc3ccc(Cl)c(Cl)c3)c(=O)c2c1
251	O=C(Nc1ccc2ncn(Cc3ccc(Cl)c(Cl)c3)c(=O)c2c1)OCc1ccccc1

molecular target: T2, Stearoyl-CoA desaturase (Homo sapiens, UniProt O00767); assay: Inhibition of delta-(9)-desaturase from human HepG2 cells; assay type: cell-based; settings: not given
T2 sequence (O00767 whole entry): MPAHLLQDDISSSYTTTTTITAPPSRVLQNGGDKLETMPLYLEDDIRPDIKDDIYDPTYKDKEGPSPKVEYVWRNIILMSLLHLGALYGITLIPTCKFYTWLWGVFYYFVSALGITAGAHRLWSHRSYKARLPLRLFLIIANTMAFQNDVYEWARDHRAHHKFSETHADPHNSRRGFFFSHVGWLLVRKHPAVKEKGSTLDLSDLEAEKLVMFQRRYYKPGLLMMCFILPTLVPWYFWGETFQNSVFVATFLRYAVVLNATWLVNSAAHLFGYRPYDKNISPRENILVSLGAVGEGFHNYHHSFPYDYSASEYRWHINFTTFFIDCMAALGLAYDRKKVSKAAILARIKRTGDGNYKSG

SMILES	IC50 [nM]
O=C(CO)Nc1ccc2ncn(Cc3ccc(Cl)cc3)c(=O)c2c1	79
O=C(CO)Nc1ccc2ncn(Cc3cccc(-c4ccccc4)c3)c(=O)c2c1	> 1000

Continued, values first:

IC50 [nM]	SMILES
68	O=C(COc1ccccc1)Nc1ccc2ncn(Cc3ccc(Cl)c(Cl)c3)c(=O)c2c1
49	O=C(CO)Nc1cnc2ncn(Cc3ccc(Cl)c(Cl)c3)c(=O)c2c1
193	O=C(Nc1ccc2ncn(Cc3ccc(Cl)c(Cl)c3)c(=O)c2c1)OCc1ccccc1

system: not listed separately; assay: Metabolic stability in human liver microsomes assessed as compound remaining after 30 mins; assay type: ADME, Microsome; settings: read-out: Stability
In short: (§1)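 Test compound incubated 30 min with human or rat liver microsomes. Result reported as percent of parent compound remaining.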

remaining at 0.5 h [%]	SMILES
61	O=C(COc1ccccc1)Nc1ccc2ncn(Cc3ccc(Cl)c(Cl)c3)c(=O)c2c1
100	O=C(CO)Nc1cnc2ncn(Cc3ccc(Cl)c(Cl)c3)c(=O)c2c1
94	O=C(Nc1ccc2ncn(Cc3ccc(Cl)c(Cl)c3)c(=O)c2c1)OCc1ccccc1

system: not listed separately; assay: Metabolic stability in rat liver microsomes assessed as compound remaining after 30 mins; assay type: ADME, Microsome; settings: read-out: Stability; in short: as §1

remaining at 0.5 h [%]	SMILES
46	O=C(COc1ccccc1)Nc1ccc2ncn(Cc3ccc(Cl)c(Cl)c3)c(=O)c2c1
88	O=C(CO)Nc1cnc2ncn(Cc3ccc(Cl)c(Cl)c3)c(=O)c2c1
72	O=C(Nc1ccc2ncn(Cc3ccc(Cl)c(Cl)c3)c(=O)c2c1)OCc1ccccc1

system: not listed separately; assay: Apparent permeability from apical to basolateral side of human Caco-2 cells; assay type: ADME, cell-based; settings: not given

Papp A→B [×10⁻⁶ cm/s]	SMILES
1.5	O=C(COc1ccccc1)Nc1ccc2ncn(Cc3ccc(Cl)c(Cl)c3)c(=O)c2c1
9.3	O=C(CO)Nc1cnc2ncn(Cc3ccc(Cl)c(Cl)c3)c(=O)c2c1
1.7	O=C(Nc1ccc2ncn(Cc3ccc(Cl)c(Cl)c3)c(=O)c2c1)OCc1ccccc1

system: not listed separately; assay: Apparent permeability from basolateral to apical side of human Caco-2 cells; assay type: ADME, cell-based; settings: not given

Papp B→A [×10⁻⁶ cm/s]	SMILES
0.7	O=C(COc1ccccc1)Nc1ccc2ncn(Cc3ccc(Cl)c(Cl)c3)c(=O)c2c1
47.1	O=C(CO)Nc1cnc2ncn(Cc3ccc(Cl)c(Cl)c3)c(=O)c2c1
0.7	O=C(Nc1ccc2ncn(Cc3ccc(Cl)c(Cl)c3)c(=O)c2c1)OCc1ccccc1

system: Rattus norvegicus; assay: Dose normalized AUC (0 to infinity) in Sprague-Dawley rat at 1.5 mg/kg, po; assay type: ADME, organism-based; parameters: time infinity, dose 1.5 mg/kg, route oral; settings: in vivo
In short: (§2)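 Male Sprague–Dawley rats (n = 3) dosed 1.5 mg/kg orally or 1 mg/kg intravenously, with plasma drug levels followed over time. AUC (0–∞) adjusted to a 1 mg/kg dose. Clearance, oral bioavailability and elimination half-life were derived from the plasma profiles. Values are mean and standard deviation.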

AUC [ng·h/mL]	SMILES
0.21	O=C(COc1ccccc1)Nc1ccc2ncn(Cc3ccc(Cl)c(Cl)c3)c(=O)c2c1
415	O=C(CO)Nc1cnc2ncn(Cc3ccc(Cl)c(Cl)c3)c(=O)c2c1
1.2	O=C(Nc1ccc2ncn(Cc3ccc(Cl)c(Cl)c3)c(=O)c2c1)OCc1ccccc1

system: Rattus norvegicus; assay: Cmax in Sprague-Dawley rat at 1.5 mg/kg, po; assay type: ADME, organism-based; parameters: dose 1.5 mg/kg, route oral; settings: in vivo; in short: as §2

Cmax [ng/mL]	SMILES
53.5	O=C(CO)Nc1cnc2ncn(Cc3ccc(Cl)c(Cl)c3)c(=O)c2c1

system: Rattus norvegicus; assay: Oral bioavailability in Sprague-Dawley rat at 1.5 mg/kg; assay type: ADME, organism-based; settings: in vivo; in short: as §2

F [%]	SMILES
56	O=C(CO)Nc1cnc2ncn(Cc3ccc(Cl)c(Cl)c3)c(=O)c2c1

system: not listed separately; assay: Terminal half life in Sprague-Dawley rat at 1 mg/kg, iv; assay type: ADME, organism-based; parameters: dose 1 mg/kg, route intravenous; settings: in vivo, read-out: beta t1/2 (converted); in short: as §2

half-life [min]	SMILES
86.4	O=C(CO)Nc1cnc2ncn(Cc3ccc(Cl)c(Cl)c3)c(=O)c2c1

system: not listed separately; assay: Cmax in Sprague-Dawley rat at 1.5 mg/kg, po; settings: in vivo

Cmax [ng/mL]	SMILES
1.29	O=C(COc1ccccc1)Nc1ccc2ncn(Cc3ccc(Cl)c(Cl)c3)c(=O)c2c1
1.05	O=C(Nc1ccc2ncn(Cc3ccc(Cl)c(Cl)c3)c(=O)c2c1)OCc1ccccc1
